Data reported in ChEMBL document CHEMBL6134765, “Rapid identification of novel indolylarylsulfone derivatives as potent HIV-1 NNRTIs via miniaturized CuAAC click-chemistry-based combinatorial libraries” (RSC Med Chem, 2025).
pEC50: −log10 of the molar value.

What was measured:
[1] = target: Human immunodeficiency virus type 1 reverse transcriptase (Human immunodeficiency virus 1) (UniProt Q72547); assay: Inhibition of recombinant HIV-1 reverse transcriptase at 0.66 mM incubated for 1 hr by ELISA relative to control
In short: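 Each library compound was tested directly as the crude click mixture (diluted in DMSO to 2 mM per well) against HIV-1 RT at 0.66 mM, using an ELISA-based RT kit following the kit protocol. Blank controls held DMSO, TBTA, CuSO4·5H2O and sodium ascorbate. Inhibition is expressed as a percentage.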

[2] = Cytotoxicity against human MT4 cells assessed as reduction in cell viability incubated for 5 days by MTT assay; format: toxicity, cell-based; conditions: time 5 day
In short: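 Mock-infected MT-4 cultures were read by MTT for cell viability. CC50 is the concentration that reduces viability by 50%.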

[3] = test system: Human immunodeficiency virus 1; assay: Antiviral activity against HIV-1 harboring RES056 mutant infected in human MT4 cells assessed as inhibition of virus induced cytotoxicity incubated for 5 days by spectrophometry based MTT assay; format: functional, organism-based; conditions: Human immunodeficiency virus 1, MT4, 120 h
In short: (§1)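 MT-4 cells (from Dr. N. Yamamoto, Yamaguchi University) infected with single-mutant (L100I, K103N, Y181C, Y188L, E138K) or double-mutant (F227L/V106A; RES056 = K103N/Y181C) HIV-1 strains. Protection against virus-induced cytotoxicity was read by the MTT method. EC50 is the concentration giving 50% protection of the cell cultures.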

[4] = test system: Human immunodeficiency virus 1; assay: Antiviral activity against HIV-1 harboring K103N mutant infected in human MT4 cells assessed as inhibition of virus induced cytotoxicity incubated for 5 days by spectrophometry based MTT assay; format: functional, organism-based; conditions: Human immunodeficiency virus 1, MT4, 120 h; in short: as §1
[5] = test system: Human immunodeficiency virus 1; assay: Antiviral activity against HIV-1 harboring F227L/V106A double mutant infected in human MT4 cells assessed as inhibition of virus induced cytotoxicity incubated for 5 days by spectrophometry based MTT assay; format: functional, organism-based; conditions: Human immunodeficiency virus 1, MT4, 120 h; in short: as §1
[6] = Selectivity index, ratio of CC50 for cytotoxicity against human MT4 cells to EC50 for antiviral activity against wild-type HIV-1 IIIB infected in human MT4 cells; format: toxicity, cell-based; conditions: read-out: Ratio CC50/EC50
In short: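 Selectivity index is calculated as CC50 (mock-infected MT-4, MTT) divided by EC50 (HIV-1 IIIB protection of MT-4, MTT).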

[7] = test system: Human immunodeficiency virus 1; assay: Antiviral activity against HIV-1 harboring Y181C mutant infected in human MT4 cells assessed as inhibition of virus induced cytotoxicity incubated for 5 days by spectrophometry based MTT assay; format: functional, organism-based; conditions: Human immunodeficiency virus 1, MT4, 120 h; in short: as §1
[8] = test system: Human immunodeficiency virus 1; assay: Antiviral activity against HIV-1 harboring Y188L mutant infected in human MT4 cells assessed as inhibition of virus induced cytotoxicity incubated for 5 days by spectrophometry based MTT assay; format: functional, organism-based; conditions: Human immunodeficiency virus 1, MT4, 120 h; in short: as §1
[9] = test system: Human immunodeficiency virus 1; assay: Antiviral activity against HIV-1 harboring L100I mutant infected in human MT4 cells assessed as inhibition of virus induced cytotoxicity incubated for 5 days by spectrophometry based MTT assay; format: functional, organism-based; conditions: Human immunodeficiency virus 1, MT4, 120 h; in short: as §1
[10] = test system: Human immunodeficiency virus 1; assay: Antiviral activity against HIV-1 harboring E138K mutant infected in human MT4 cells assessed as inhibition of virus induced cytotoxicity incubated for 5 days by spectrophometry based MTT assay; format: functional, organism-based; conditions: Human immunodeficiency virus 1, MT4, 120 h; in short: as §1
[11] = test system: Human immunodeficiency virus 1; assay: Antiviral activity against wild-type HIV-1 IIIB infected in human MT4 cells incubated for 5 days by spectrophometry based MTT assay; format: functional, organism-based; conditions: Human immunodeficiency virus 1, IIIB, MT4, 120 h
In short: (§2)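 MTT protection assay in MT-4 cells infected with HIV-1 IIIB or HIV-2 ROD. EC50 is the compound concentration giving 50% protection of the cultures against virus-induced cytotoxicity.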

[12] = test system: Human immunodeficiency virus 2; assay: Antiviral activity against HIV-2 ROD infected in human MT4 cells incubated for 5 days by spectrophotometry based MTT assay; format: functional, organism-based; conditions: Human immunodeficiency virus 2, ROD, MT4, 120 h; in short: as §2

SMILES	inhibition [1] [%]	CC50 at 120 h [2] [µM]	pEC50 [3]	pEC50 [4]	pEC50 [5]	selectivity ratio [6]	pEC50 [7]	pEC50 [8]	pEC50 [9]	pEC50 [10]	pEC50 [11]	pEC50 [12]
Cc1cc(C)cc(S(=O)(=O)c2c(C(=O)NCc3cn(Cc4cccc(Cl)c4)nn3)[nH]c3ccc(Cl)cc23)c1	< 85	–	–	–	–	–	–	–	–	–	–	–
COC(=O)CCCn1cc(CNC(=O)c2[nH]c3ccc(Cl)cc3c2S(=O)(=O)c2cc(C)cc(C)c2)nn1	> 85	206	< 3.69	6.29	5.78	5810	6.24	5.04	6.57	7.30	7.46	< 3.69
Cc1cc(C)cc(S(=O)(=O)c2c(C(=O)NCc3cn(Cc4ccc(Cl)cc4)nn3)[nH]c3ccc(Cl)cc23)c1	< 85	–	–	–	–	–	–	–	–	–	–	–
Cc1cc(C)cc(S(=O)(=O)c2c(C(=O)NCc3cn(CC(=O)Nc4ccc(F)cc4)nn3)[nH]c3ccc(Cl)cc23)c1	> 85	16.2	< 4.79	5.56	5.29	188	5.97	4.85	6.28	6.25	7.06	< 4.79
Cc1cn([C@H]2C[C@H](N=[N+]=[N-])[C@@H](CO)O2)c(=O)[nH]c1=O [ZIDOVUDINE]	–	> 7.48	8.70	–	8.05	> 397	–	–	–	–	7.72	–
Cc1cc(C)cc(S(=O)(=O)c2c(C(=O)NCc3cn(CCCc4ccccc4)nn3)[nH]c3ccc(Cl)cc23)c1	> 85	117	< 3.93	5.49	5.01	302	5.57	< 3.93	5.73	5.86	6.41	< 3.93
Cc1cc(C)cc(S(=O)(=O)c2c(C(=O)NCc3cn(CC(=O)Nc4ccc(S(C)(=O)=O)cc4)nn3)[nH]c3ccc(Cl)cc23)c1	< 85	–	–	–	–	–	–	–	–	–	–	–
Cc1cc(C)cc(S(=O)(=O)c2c(C(=O)NCc3cn(CSc4ccccc4)nn3)[nH]c3ccc(Cl)cc23)c1	> 85	> 221	< 3.66	6.62	6.09	> 5510	6.17	4.80	6.82	6.74	7.40	< 3.66
Cc1cc(C)cc(S(=O)(=O)c2c(C(=O)NCc3cn(-c4ccc(C(=O)O)cc4Cl)nn3)[nH]c3ccc(Cl)cc23)c1	< 85	–	–	–	–	–	–	–	–	–	–	–
Cc1cc(C)cc(S(=O)(=O)c2c(C(=O)NCc3cn(-c4ccc5c(c4)OCO5)nn3)[nH]c3ccc(Cl)cc23)c1	< 85	–	–	–	–	–	–	–	–	–	–	–
Cc1cc(C)cc(S(=O)(=O)c2c(C(=O)NCc3cn(Cc4ccccc4Cl)nn3)[nH]c3ccc(Cl)cc23)c1	< 85	–	–	–	–	–	–	–	–	–	–	–
Cc1cc(C)cc(S(=O)(=O)c2c(C(=O)NCc3cn(CC(=O)N4CCOCC4)nn3)[nH]c3ccc(Cl)cc23)c1	< 85	–	–	–	–	–	–	–	–	–	–	–
Cc1cc(C)cc(S(=O)(=O)c2c(C(=O)NCc3cn(Cc4ccc([N+](=O)[O-])cc4)nn3)[nH]c3ccc(Cl)cc23)c1	< 85	–	–	–	–	–	–	–	–	–	–	–
Cc1cc(C)cc(S(=O)(=O)c2c(C(=O)NCc3cn(Cc4ccc(C(N)=O)cc4)nn3)[nH]c3ccc(Cl)cc23)c1	< 85	–	–	–	–	–	–	–	–	–	–	–
Cc1cc(C)cc(S(=O)(=O)c2c(C(=O)NCc3cn(CC(=O)Nc4ccc(C(F)(F)F)cc4)nn3)[nH]c3ccc(Cl)cc23)c1	> 85	17	< 4.77	5.76	< 4.77	148	< 5.13	6.40	6.23	5.65	6.96	< 4.77
Cc1cc(C)cc(S(=O)(=O)c2c(C(=O)NCc3cn(CCN4C(=O)c5ccccc5C4=O)nn3)[nH]c3ccc(Cl)cc23)c1	< 85	–	–	–	–	–	–	–	–	–	–	–
COC(=O)Cn1cc(CNC(=O)c2[nH]c3ccc(Cl)cc3c2S(=O)(=O)c2cc(C)cc(C)c2)nn1	> 85	6.46	< 5.19	6.85	5.97	143	6.10	4.93	6.66	6.77	7.35	< 5.19
COc1cccc(Cn2cc(CNC(=O)c3[nH]c4ccc(Cl)cc4c3S(=O)(=O)c3cc(C)cc(C)c3)nn2)c1	< 85	–	–	–	–	–	–	–	–	–	–	–
Cc1cc(C)cc(S(=O)(=O)c2c(C(=O)NCc3cn(CCc4ccsc4)nn3)[nH]c3ccc(Cl)cc23)c1	< 85	–	–	–	–	–	–	–	–	–	–	–
Cc1cc(C)cc(S(=O)(=O)c2c(C(=O)NCc3cn(Cc4ccccc4C#N)nn3)[nH]c3ccc(Cl)cc23)c1	< 85	–	–	–	–	–	–	–	–	–	–	–
